≈ marks a conversion by molar mass, not a printed value. Blank lines part the entries; values can stand above or below the compound they belong to.
How the values were obtained:
[1] = biological target: T1, Intercellular adhesion molecule (ICAM-1), Integrin alpha-L/beta-2 (Homo sapiens, UniProt P05107+P20701); experiment: Inhibition of JY-8 cell adhesion via leukocyte function associated antigen 1 (LFA-1) to ICAM-1, range (120-140); type: cell-based
[2] = biological target: T1, Intercellular adhesion molecule (ICAM-1), Integrin alpha-L/beta-2; experiment: Inhibition of JY-8 cell adhesion via leukocyte function associated antigen 1 (LFA-1) to ICAM-1; type: cell-based
[3] = Dissociation constant was determined; type: physicochemical
[4] = biological target: Integrin alpha-L (Homo sapiens); experiment: Binding affinity to leukocyte function associated antigen 1 (LFA-1) I domain by NMR
[5] = biological target: T1, Intercellular adhesion molecule (ICAM-1), Integrin alpha-L/beta-2; experiment: Inhibition of JY-8 cell adhesion via leukocyte function associated antigen 1 (LFA-1) to ICAM-1, range (110-140)
[6] = biological target: T1, Intercellular adhesion molecule (ICAM-1), Integrin alpha-L/beta-2; experiment: Inhibition of JY-8 cell adhesion via leukocyte function associated antigen 1 (LFA-1) to ICAM-1, range (370-470); type: cell-based
[7] = biological target: T1, Intercellular adhesion molecule (ICAM-1), Integrin alpha-L/beta-2; experiment: Inhibition of JY-8 cell adhesion via leukocyte function associated antigen 1 (LFA-1) to ICAM-1, range (90-100); type: cell-based
[8] = Half life when administered 5 mg/kg orally; range (4.1-5.5); type: ADME, organism-based; set-up: dose 5 mg/kg; settings: in vivo, po
[9] = Mean Cmax in rats after 5 mg/kg oral dose, range (0.4-0.8); type: ADME, organism-based; set-up: dose 5 mg/kg, route oral; settings: rat, in vivo
[10] = solubility was determined; type: physicochemical
Outline: (§1)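 Excess solid removed by filtration. The saturated solution was diluted and drug concentration measured by UV spectrophotometry.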

[11] = biological target: T1, Intercellular adhesion molecule (ICAM-1), Integrin alpha-L/beta-2
[12] = Pharmacokinetic parameter was evaluated after oral administration of 5 mg/kg; range (4-8); type: ADME, organism-based; set-up: dose 5 mg/kg, route oral; settings: in vivo
[13] = Pharmacokinetic parameter was evaluated which is represented as AUC when administered orally a dose of 5 mg/kg; range (4.2-8.8); type: ADME, organism-based; set-up: dose 5 mg/kg, route oral; settings: in vivo, po
[14] = Half life when administered 5 mg/kg orally; range (0.99-1.14); type: ADME, organism-based; set-up: dose 5 mg/kg; settings: in vivo, po
[15] = biological target: T1, Intercellular adhesion molecule (ICAM-1), Integrin alpha-L/beta-2; experiment: Inhibition of JY-8 cell adhesion via leukocyte function associated antigen 1 (LFA-1) to ICAM-1, range (30-60); type: cell-based
[16] = Pharmacokinetic parameter was evaluated after oral administration of 5 mg/kg; range (0.2-1); type: ADME, organism-based; set-up: dose 5 mg/kg, route oral; settings: in vivo
[17] = Bioavailability was evaluated after oral administration of 5 mg/kg; range (8.7-15.8); type: ADME, organism-based; settings: eutheria, in vivo
[18] = Pharmacokinetic parameter was evaluated which is represented as Vbeta; range (0.9-6); type: ADME
[19] = Pharmacokinetic parameter was evaluated which is represented as AUC when administered 5 mg/kg intravenously; range (2.1-2.3); type: ADME, organism-based; set-up: dose 5 mg/kg, route intravenous; settings: in vivo, iv
[20] = Pharmacokinetic parameter was evaluated which is represented as AUC when administered 5 mg/Kg orally; range (0.19-0.35); type: ADME; settings: in vivo, po
[21] = Mean Cmax in rats after 5 mg/kg oral dose, range (0.17-0.20); type: ADME, organism-based; set-up: dose 5 mg/kg, route oral; settings: rat, in vivo
[22] = Half life when administered intravenously; range (0.3-1.79); type: ADME, organism-based; settings: in vivo, iv
[23] = biological target: T1, Intercellular adhesion molecule (ICAM-1), Integrin alpha-L/beta-2; experiment: Inhibition of JY-8 cell adhesion via leukocyte function associated antigen 1 (LFA-1) to ICAM-1, range (320-350); type: cell-based
[24] = biological target: T1, Intercellular adhesion molecule (ICAM-1), Integrin alpha-L/beta-2; experiment: Inhibition of JY-8 cell adhesion via leukocyte function associated antigen 1 (LFA-1) to ICAM-1, range (100-110); type: cell-based
[25] = biological target: T1, Intercellular adhesion molecule (ICAM-1), Integrin alpha-L/beta-2; remark: listed apart in the source
[26] = solubility in rats; type: ADME; outline: as §1
[27] = AUC(area under curve) was determined after intravenous administration in rats; type: ADME, organism-based; settings: rat, plasma
[28] = Half life was determined after intravenous administration; type: ADME, organism-based; settings: in vivo
[29] = Bioavailability was evaluated in rats; type: ADME, organism-based; settings: rat, in vivo
Rattus norvegicus = organism: Rattus norvegicus; experiment: Pharmacokinetic parameter was evaluated in rats which is represented as Vbeta; type: ADME, organism-based; settings: in vivo

T1 sequence (P20701 whole entry): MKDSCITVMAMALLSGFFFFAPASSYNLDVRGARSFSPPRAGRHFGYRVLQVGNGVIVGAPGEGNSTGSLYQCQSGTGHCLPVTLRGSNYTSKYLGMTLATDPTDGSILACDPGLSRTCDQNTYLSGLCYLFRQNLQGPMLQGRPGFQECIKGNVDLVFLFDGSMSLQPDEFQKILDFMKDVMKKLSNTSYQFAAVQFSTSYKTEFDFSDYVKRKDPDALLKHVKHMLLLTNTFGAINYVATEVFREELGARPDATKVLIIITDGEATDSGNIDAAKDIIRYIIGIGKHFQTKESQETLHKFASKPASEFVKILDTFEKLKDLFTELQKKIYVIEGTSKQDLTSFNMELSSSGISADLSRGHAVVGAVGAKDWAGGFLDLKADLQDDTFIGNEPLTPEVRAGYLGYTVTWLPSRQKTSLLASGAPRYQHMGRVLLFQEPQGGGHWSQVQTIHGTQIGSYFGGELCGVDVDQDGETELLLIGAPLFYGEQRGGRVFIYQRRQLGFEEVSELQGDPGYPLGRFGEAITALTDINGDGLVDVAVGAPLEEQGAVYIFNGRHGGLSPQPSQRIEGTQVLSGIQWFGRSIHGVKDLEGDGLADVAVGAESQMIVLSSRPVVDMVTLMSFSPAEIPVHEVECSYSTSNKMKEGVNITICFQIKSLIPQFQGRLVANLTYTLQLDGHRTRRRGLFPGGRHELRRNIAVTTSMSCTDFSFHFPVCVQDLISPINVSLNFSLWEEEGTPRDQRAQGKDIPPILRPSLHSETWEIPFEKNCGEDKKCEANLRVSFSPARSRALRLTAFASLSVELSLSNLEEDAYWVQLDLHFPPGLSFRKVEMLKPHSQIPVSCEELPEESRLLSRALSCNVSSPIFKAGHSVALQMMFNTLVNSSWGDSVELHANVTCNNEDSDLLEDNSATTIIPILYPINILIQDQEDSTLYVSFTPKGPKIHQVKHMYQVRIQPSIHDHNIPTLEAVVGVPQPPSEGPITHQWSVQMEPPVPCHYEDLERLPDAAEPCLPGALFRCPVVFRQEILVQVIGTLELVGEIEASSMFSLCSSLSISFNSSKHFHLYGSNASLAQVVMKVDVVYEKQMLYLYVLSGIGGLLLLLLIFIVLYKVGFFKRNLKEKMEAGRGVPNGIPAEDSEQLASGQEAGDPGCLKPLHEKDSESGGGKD
T1 sequence (P05362 whole entry, further chain): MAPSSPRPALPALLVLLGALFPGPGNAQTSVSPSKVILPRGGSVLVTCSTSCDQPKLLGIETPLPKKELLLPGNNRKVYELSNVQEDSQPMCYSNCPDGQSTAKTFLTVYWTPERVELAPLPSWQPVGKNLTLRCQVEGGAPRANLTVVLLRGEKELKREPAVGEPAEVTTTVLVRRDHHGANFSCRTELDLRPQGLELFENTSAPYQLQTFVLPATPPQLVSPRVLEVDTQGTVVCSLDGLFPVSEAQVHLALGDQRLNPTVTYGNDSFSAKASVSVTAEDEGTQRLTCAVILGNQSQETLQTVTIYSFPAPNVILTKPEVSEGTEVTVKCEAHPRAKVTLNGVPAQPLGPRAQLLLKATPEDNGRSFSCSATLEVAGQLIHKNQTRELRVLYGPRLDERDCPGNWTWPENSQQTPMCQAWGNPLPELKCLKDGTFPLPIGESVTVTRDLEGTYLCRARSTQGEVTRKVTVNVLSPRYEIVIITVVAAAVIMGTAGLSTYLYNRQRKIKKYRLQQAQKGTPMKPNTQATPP
T1 sequence (P05107 whole entry): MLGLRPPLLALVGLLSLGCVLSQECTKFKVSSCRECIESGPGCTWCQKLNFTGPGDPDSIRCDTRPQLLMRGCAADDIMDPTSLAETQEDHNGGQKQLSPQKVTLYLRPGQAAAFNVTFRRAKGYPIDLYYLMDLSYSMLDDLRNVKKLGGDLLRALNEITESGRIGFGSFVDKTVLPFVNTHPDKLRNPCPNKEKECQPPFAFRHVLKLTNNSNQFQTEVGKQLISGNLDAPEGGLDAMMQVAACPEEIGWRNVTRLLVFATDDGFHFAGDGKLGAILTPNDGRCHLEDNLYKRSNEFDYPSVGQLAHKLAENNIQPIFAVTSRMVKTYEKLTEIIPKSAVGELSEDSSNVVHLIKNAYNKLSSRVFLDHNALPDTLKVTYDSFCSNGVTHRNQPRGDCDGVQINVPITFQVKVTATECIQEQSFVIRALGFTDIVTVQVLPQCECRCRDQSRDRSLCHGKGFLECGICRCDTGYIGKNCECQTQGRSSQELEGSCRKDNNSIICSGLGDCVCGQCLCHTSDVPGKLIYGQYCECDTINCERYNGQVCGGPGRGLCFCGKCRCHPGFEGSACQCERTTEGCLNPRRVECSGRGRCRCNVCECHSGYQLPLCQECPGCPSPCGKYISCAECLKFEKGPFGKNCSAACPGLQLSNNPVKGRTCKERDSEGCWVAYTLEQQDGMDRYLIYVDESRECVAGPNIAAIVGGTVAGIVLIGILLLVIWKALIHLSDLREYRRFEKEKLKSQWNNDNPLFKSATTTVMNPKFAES

SMILES: CCn1ccc2cccc(Sc3ccc(/C=C/C(=O)N4CCN(C(C)=O)CC4)cc3Cl)c21
IC50 [1]: 0.13 µM

SMILES: Nc1ccc(Sc2ccc3ccccc3c2Cl)c(Cl)c1
IC50 [2]: 2.3 µM | Kd [3]: < 20 µM

SMILES: c1ccc2c(c1)OCCO2
Kd [4]: 10000 µM

SMILES: CC(=O)N1CCN(C(=O)/C=C/c2ccc(Sc3ccc4c(c3)OCO4)c(Cl)c2)CC1
IC50 [5]: 0.12 µM

SMILES: CC(=O)N1CCN(C(=O)/C=C/c2ccc(Sc3cccc4ccn(C)c34)c(Cl)c2)CC1
IC50 [2]: 0.07 µM

SMILES: CCOc1c(Sc2ccc(/C=C/C(=O)N3CCN(C(C)=O)CC3)cc2Cl)cc(Cl)c2cccnc12
IC50 [2]: 0.58 µM

SMILES: Cn1ccc2ccccc21
Kd [4]: 1400 µM

SMILES: CC(=O)N1CCN(C(=O)/C=C/c2ccc(Sc3ccc4[nH]ccc4c3)c(Cl)c2)CC1
half-life [8]: 282 min | Cmax [9]: 600 ng/mL | solubility [10]: 0.8 µg/mL (≈ 1.82 µM) | IC50 [11]: 0.02 µM | Tmax [12]: 360 min | AUC [13]: 5800 ng·h/mL

SMILES: CC(=O)N1CCN(C(=O)/C=C/c2ccc(Sc3cc4[nH]c(O)nc4cc3Cl)c(Cl)c2)CC1
IC50 [25]: 0.79 µM

SMILES: CC(=O)N1CCN(C(=O)/C=C/c2ccc(Sc3ccc4cc[nH]c4c3)c(Cl)c2)CC1
IC50 [2]: 0.15 µM

SMILES: CC(=O)N1CCN(C(=O)/C=C/c2ccc(Sc3ccccc3C(C)C)c([N+](=O)[O-])c2)CC1 [A-286982]
solubility [26]: 0.9 µg/mL (≈ 1.98 µM) | AUC [27]: 1900 ng·h/mL | half-life [28]: 24 min | bioavailability [29]: 0% | Vbeta (Rattus norvegicus): 2 kg⁻¹

SMILES: c1ccc2nsnc2c1 [BENZO[1,2,5]THIADIAZOLE]
Kd [4]: 8000 µM

Continued, values first:

IC50 [6]: 0.42 µM
SMILES: CC(=O)N1CCN(C(=O)/C=C/c2ccc(Sc3ccc4[nH]cc(CN(C)C)c4c3)c(Cl)c2)CC1

IC50 [2]: 0.51 µM
SMILES: CC(=O)N1CCN(C(=O)/C=C/c2ccc(Sc3ccc4c(c3)OCC(C(=O)N(C)C)O4)c(Cl)c2)CC1 (stereo unspecified)

IC50 [2]: 0.02 µM
SMILES: CC(=O)N1CCN(C(=O)/C=C/c2ccc(Sc3ccc4c(c3)OCC(CO)O4)c(Cl)c2)CC1 (stereo unspecified)

IC50 [2]: 0.02 µM
SMILES: CC(=O)N1CCN(C(=O)/C=C/c2ccc(Sc3ccc4c(ccn4C)c3)c(Cl)c2)CC1

IC50 [7]: 0.1 µM
SMILES: CCOc1c(Sc2ccc(/C=C/C(=O)N3CCN(C(C)=O)CC3)cc2Cl)ccc2c1OCCO2

half-life [14]: 66 min | IC50 [15]: 0.04 µM | Tmax [16]: 30 min | bioavailability [17]: 12.4% | Vbeta [18]: 3 kg⁻¹ | AUC [19]: 2200 ng·h/mL | AUC [20]: 280 ng·h/mL | solubility [10]: 4.1 µg/mL (≈ 8.93 µM) | Cmax [21]: 190 ng/mL | half-life [22]: 33 min
SMILES: CC(=O)N1CCN(C(=O)/C=C/c2ccc(Sc3ccc4c(c3)OCCO4)c(Cl)c2)CC1

IC50 [23]: 0.33 µM
SMILES: CC(=O)N1CCN(C(=O)/C=C/c2ccc(Sc3ccc4c(ccn4CC(=O)O)c3)c(Cl)c2)CC1

IC50 [24]: 0.1 µM
SMILES: CCn1cc(CN(C)C)c2cccc(Sc3ccc(/C=C/C(=O)N4CCN(C(C)=O)CC4)cc3Cl)c21

IC50 [2]: 1.2 µM
SMILES: CC(=O)N1CCN(C(=O)/C=C/c2ccc(Sc3ccc4c(c3)OCC(C(=O)O)O4)c(Cl)c2)CC1 (stereo unspecified)

IC50 [15]: 0.06 µM
SMILES: COCCn1ccc2cc(Sc3ccc(/C=C/C(=O)N4CCN(C(C)=O)CC4)cc3Cl)ccc21

Reference: ChEMBL document CHEMBL1134392, “Novel p-arylthio cinnamides as antagonists of leukocyte function-associated antigen-1/intracellular adhesion molecule-1 interaction. 2. Mechanism of inhibition and structure-based improvement of pharmaceutical properties” (J Med Chem, 2001)
